Results: ChEMBL document CHEMBL4414577, “Discovery of Pyrrolo[2,3-b]pyridine (1,7-Dideazapurine) Nucleoside Analogues as Anti-Trypanosoma cruzi Agents” (J Med Chem, 2019)
One block for each molecule: values may come before it. Active and inactive are the calls of the source. No cut-off for these calls is given here.

Tests used:
L929 = test: Cytotoxicity against mouse L929 cells assessed as reduction in cell viability; type: cell-based
[1] = Selectivity index, ratio for EC50 for human MRC5 SV2 cells to EC50 for Trypanosoma cruzi Tulahuen CL2 amastigotes infected in human MRC5 SV2 cells; type: toxicity, cell-based; details: read-out: Ratio EC50
Trypanosoma cruzi [2] = test: Antitrypanosomal activity against bloodstream form of Trypanosoma cruzi Y trypomastigotes measured after 24 hrs by Neubauer chamber-based light microscopic analysis; type: functional, organism-based
[3] = Cytotoxicity against human MRC5 SV2 cells assessed as reduction in cell viability incubated for 3 days by resazurin dye based assay; details: MRC-5 SV2, 72 h
Trypanosoma cruzi [4] = test: Antitrypanosomal activity against Trypanosoma cruzi Tulahuen CL2 amastigotes infected in human MRC5 SV2 cells incubated for 7 days by chlorophenol red beta-D-galactopyranoside substrate based spectrophotometric assay; type: functional, organism-based; details: Tulahuen CL2, MRC-5 SV2, 168 h
Summary of the method: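 Intracellular amastigotes of β-galactosidase-expressing Tulahuen strain grown in MRC-5 fibroblast host cells. EC50 in μM given as mean and SEM of two or three independent experiments; some values come from a single determination.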

[5] = Cytotoxicity against Swiss mouse primary cardiac cells assessed as reduction in cell viability incubated for 24 hrs by PrestoBlue dye based colorimetry
[6] = Toxicity in Swiss Webster mouse infected with Trypanosoma cruzi Y trypomastigotes assessed as body weight loss at 100 mg/kg, po administered once daily for 5 days with 2 days interval for 3 cycles; type: organism-based; details: in vivo
Summary of the method: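 Y-strain-infected male Swiss Webster mice were dosed orally for 15 days (three rounds of 5 days, 2 drug-free days between) starting at 5 dpi. Regimens were 25 mg/kg b.i.d. or benznidazole 100 mg/kg s.i.d. Weight loss was recorded as a sign of toxicity, with mortality checked daily up to 53 dpi. There were six mice per group.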

Trypanosoma cruzi [7] = test: (§1) In vivo antitrypanosomal activity against Trypanosoma cruzi Y trypomastigotes infected in Swiss mouse assessed as reduction in parasitemia at 100 mg/kg, po administered once daily for 5 days with 2 days interval for 3 cycles and measured 9 days post-infection by light microscopy; type: functional, organism-based
Summary of the method: (§2)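 Male Swiss Webster mice infected i.p. with 10⁴ Y-strain bloodstream trypomastigotes; six per group. Oral gavage from 5 dpi for 15 days (three 5-day rounds, 2 days off): test compound 25 mg/kg b.i.d., benznidazole 100 mg/kg s.i.d. Parasites counted in 5 μL tail blood to 30 dpi; mortality followed to 53 dpi.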

Trypanosoma cruzi [8] = test: (§3) In vivo antitrypanosomal activity against Trypanosoma cruzi Y trypomastigotes infected in Swiss mouse assessed as reduction in parasitemia at 100 mg/kg, po administered once daily via gavage for 5 days starting from 5 days post-infection in presence of cyclophosphamide by light microscopic method; type: functional, organism-based
[9] = Toxicity in Swiss Webster mouse infected with Trypanosoma cruzi Y trypomastigotes assessed as appearance of clinical symptoms at 100 mg/kg, po administered once daily via gavage for 5 days starting from 5 days post-infection and measured daily up to 40 days post-infection; type: organism-based; details: in vivo
Summary of the method: (§4)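 Male Swiss Webster mice were infected i.p. with 10⁴ Y-strain trypomastigotes and treated by oral gavage for 5 days from 5 dpi. Regimens were 25 mg/kg b.i.d. (10% EtOH/citrate vehicle) or benznidazole 100 mg/kg s.i.d. Body weight and visual clinical signs were monitored, with daily mortality checks up to 40 dpi. There were six mice per group.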

Trypanosoma cruzi [10] = test: In vivo antitrypanosomal activity against Trypanosoma cruzi Y trypomastigotes infected in Swiss mouse assessed as mouse survival at 100 mg/kg, po administered once daily for 5 days with 2 days interval for 3 cycles and measured […]; type: functional, organism-based; summary of the method: as §2
Trypanosoma cruzi [11] = test: as §3, with “and measured up to 30 days post-infection” for “in presence of cyclophosphamide”, “method relative to control” for “method”; type: functional; parameters: scale not given: the % may be the effect or the level left
Summary of the method: (§5)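 Male Swiss Webster mice (18-20 g, 4-5 weeks) infected i.p. with 10⁴ Y-strain bloodstream trypomastigotes; six per group. Oral gavage from 5 dpi for 5 consecutive days: test compound at 25 mg/kg b.i.d. (2.0 mg/mL in 10% EtOH, 0.1 M citrate pH 3.02), benznidazole at 100 mg/kg s.i.d. Parasites counted in 5 μL tail blood to 30 dpi; mortality followed daily to 40 dpi.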

[12] = Toxicity in Swiss Webster mouse infected with Trypanosoma cruzi Y trypomastigotes assessed as body weight loss at 100 mg/kg, po administered once daily via gavage for 5 days starting from 5 days post-infection and measured daily up to 40 days post-infection; type: organism-based; details: in vivo; summary of the method: as §4
Trypanosoma cruzi [13] = test: In vivo antitrypanosomal activity against Trypanosoma cruzi Y trypomastigotes infected in Swiss mouse assessed as mouse survival at 100 mg/kg, po administered once daily via gavage for 5 days starting from 5 days post-infection and measured daily up to 40 days post-infection; type: functional, organism-based; summary of the method: as §5
Trypanosoma cruzi [14] = test: as §1, with “up to 30” for “9”, “microscopy relative to control” for “microscopy”; type: functional, organism-based; summary of the method: as §2
Trypanosoma cruzi [15] = test: In vivo antitrypanosomal activity against Trypanosoma cruzi Y trypomastigotes infected in Swiss mouse assessed as reduction in parasitemia at 100 mg/kg, po administered once daily for 5 days with 2 days interval for 3 cycles in presence of cyclophosphamide by light microscopy; type: functional, organism-based
Trypanosoma cruzi [16] = test: Antitrypanosomal activity against Trypanosoma cruzi Y amastigotes infected in Swiss mouse primary cardiac cells incubated for 168 hrs with media replenishment for every 48 hrs followed by compound washout and measured after 168 hrs by light microscopic method; type: functional, organism-based
Summary of the method: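 Cardiac cells plated 24 h, then infected 24 h at 37 °C with Y-strain bloodstream trypomastigotes (parasite:host 10:1) and washed. Serial dilutions (up to 5 µM) for 168 h at 37 °C, drug medium renewed every 48 h. PBS rinse, 168 h drug-free. Giemsa-stained; infected cells and parasites per cell scored in 200 cells. EC50 from infection-index inhibition; two experiments, duplicate.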

Trypanosoma cruzi [17] = test: as §3, with “and measured 8 days post-infection” for “in presence of cyclophosphamide”, “method relative to control” for “method”; type: functional; parameters: scale not given: the % may be the effect or the level left; summary of the method: as §5

EC50 (Trypanosoma cruzi [2]): > 50 µM
Structure (SMILES): Cc1cn([C@@H]2O[C@H](CO)[C@@H](O)[C@H]2O)c2nccc(N)c12
EC50 (L929): > 200 µM
selectivity ratio [1]: 45
EC50 [3]: 51.6 µM
EC50 (Trypanosoma cruzi [4]): 1.14 µM

Structure (SMILES): Nc1ccnc2c1c(/C=C/c1ccccc1)cn2[C@@H]1O[C@H](CO)[C@@H](O)[C@H]1O
EC50 [3]: > 64 µM
EC50 (Trypanosoma cruzi [4]): > 64 µM

Structure (SMILES): Nc1ccnc2c1c(-c1cccs1)cn2[C@@H]1O[C@H](CO)[C@@H](O)[C@H]1O
selectivity ratio [1]: > 1.7
EC50 [3]: > 64 µM
EC50 (Trypanosoma cruzi [4]): 36.9 µM

Structure (SMILES): Nc1ccnc2c1c(C1CCCCC1)cn2[C@@H]1O[C@H](CO)[C@@H](O)[C@H]1O
EC50 [3]: > 64 µM
EC50 (Trypanosoma cruzi [4]): > 64 µM

EC50 (Trypanosoma cruzi [2]): > 50 µM
Structure (SMILES): Nc1ccnc2c1c(Cl)cn2[C@@H]1O[C@H](CO)[C@@H](O)[C@H]1O
EC50 (L929): > 200 µM
EC50 [5]: > 400 µM
selectivity ratio [1]: > 337
EC50 [3]: > 64 µM
EC50 (Trypanosoma cruzi [4]): 0.19 µM

Structure (SMILES): N#Cc1cn([C@@H]2O[C@H](CO)[C@@H](O)[C@H]2O)c2nccc(N)c12
selectivity ratio [1]: 4.6
EC50 [3]: 18.5 µM
EC50 (Trypanosoma cruzi [4]): 4 µM

Structure (SMILES): Nc1ccnc2c1c(I)cn2[C@H]1C[C@H](O)[C@@H](CO)O1
EC50 [3]: > 64 µM
EC50 (Trypanosoma cruzi [4]): > 64 µM

Structure (SMILES): Nc1ccnc2c1c(F)cn2[C@@H]1O[C@H](CO)[C@@H](O)[C@H]1O
selectivity ratio [1]: > 7.3
EC50 [3]: > 64 µM
EC50 (Trypanosoma cruzi [4]): 8.8 µM

Structure (SMILES): Nc1ccnc2c1c(-c1ccccc1)cn2[C@@H]1O[C@H](CO)[C@@H](O)[C@H]1O
EC50 [3]: > 64 µM
EC50 (Trypanosoma cruzi [4]): > 64 µM

EC50 (Trypanosoma cruzi [2]): > 50 µM
Structure (SMILES): C=Cc1cn([C@@H]2O[C@H](CO)[C@@H](O)[C@H]2O)c2nccc(N)c12
EC50 (L929): > 200 µM
selectivity ratio [1]: > 79
EC50 [3]: > 64 µM
EC50 (Trypanosoma cruzi [4]): 0.81 µM

Structure (SMILES): C[C@H]1O[C@@H](n2cc(I)c3c(N)ccnc32)[C@H](O)[C@@H]1O
EC50 [3]: > 64 µM
EC50 (Trypanosoma cruzi [4]): > 64 µM

EC50 (Trypanosoma cruzi [2]): 36.3 µM
Structure (SMILES): OC[C@H]1O[C@@H](n2cc(I)c3cccnc32)[C@H](O)[C@@H]1O
EC50 (L929): > 200 µM
selectivity ratio [1]: > 30
EC50 [3]: 52.9 µM
EC50 (Trypanosoma cruzi [4]): 1.75 µM

Structure (SMILES): Nc1ccnc2c1c(I)cn2[C@@H]1O[C@H](CO)C[C@H]1O
EC50 [3]: > 64 µM
EC50 (Trypanosoma cruzi [4]): > 64 µM

Structure (SMILES): Nc1ccnc2c1c(-c1ccccn1)cn2[C@@H]1O[C@H](CO)[C@@H](O)[C@H]1O
EC50 [3]: > 64 µM
EC50 (Trypanosoma cruzi [4]): > 64 µM

Structure (SMILES): Nc1ccnc2[nH]cc(I)c12
EC50 [3]: > 64 µM
EC50 (Trypanosoma cruzi [4]): > 64 µM

Structure (SMILES): CCc1cn([C@@H]2O[C@H](CO)[C@@H](O)[C@H]2O)c2nccc(N)c12
EC50 [3]: > 64 µM
EC50 (Trypanosoma cruzi [4]): > 64 µM

Structure (SMILES): Nc1ccnc2c1c([N+](=O)[O-])cn2[C@@H]1O[C@H](CO)[C@@H](O)[C@H]1O
selectivity ratio [1]: > 1.3
EC50 [3]: > 64 µM
EC50 (Trypanosoma cruzi [4]): 47.7 µM

EC50 (Trypanosoma cruzi [2]): 40.5 µM
Structure (SMILES): C#Cc1cn([C@@H]2O[C@H](CO)[C@@H](O)[C@H]2O)c2nccc(N)c12
EC50 (L929): > 200 µM
selectivity ratio [1]: 730
EC50 [3]: 59 µM
EC50 (Trypanosoma cruzi [4]): 0.08 µM

Structure (SMILES): Nc1ccnc2c1ccn2[C@@H]1O[C@H](CO)[C@@H](O)[C@H]1O
selectivity ratio [1]: 7.9
EC50 [3]: 17.9 µM
EC50 (Trypanosoma cruzi [4]): 2.27 µM

Structure (SMILES): Nc1ncnc2c1c(I)cn2[C@@H]1O[C@H](CO)[C@@H](O)[C@H]1O [IODOTUBERCIDIN]
selectivity ratio [1]: 6.7
EC50 [3]: 5.35 µM
EC50 (Trypanosoma cruzi [4]): 0.8 µM

Structure (SMILES): Nc1ccnc2c1c(-c1ccc(Cl)cc1)cn2[C@@H]1O[C@H](CO)[C@@H](O)[C@H]1O
EC50 [3]: > 64 µM
EC50 (Trypanosoma cruzi [4]): > 64 µM

Structure (SMILES): Nc1ccnc2c1c(C#Cc1ccccc1)cn2[C@@H]1O[C@H](CO)[C@@H](O)[C@H]1O
EC50 [3]: > 64 µM
EC50 (Trypanosoma cruzi [4]): > 64 µM

Structure (SMILES): O=C(Cn1ccnc1[N+](=O)[O-])NCc1ccccc1 [BENZNIDAZOLE]
Activity [6]: Non-Toxic
EC50 (L929): > 200 µM
EC50 [5]: > 400 µM
Activity (Trypanosoma cruzi [7]): Active
EC50 (Trypanosoma cruzi [2]): 5.7 µM
Activity (Trypanosoma cruzi [8]): inactive
Activity [9]: Non-Toxic
Activity (Trypanosoma cruzi [10]): inactive
Activity (Trypanosoma cruzi [11]): 100%
Activity [12]: Non-Toxic
Activity (Trypanosoma cruzi [13]): Active
Activity (Trypanosoma cruzi [14]): Active
Activity (Trypanosoma cruzi [15]): inactive
EC50 (Trypanosoma cruzi [16]): 2.7 µM
Activity (Trypanosoma cruzi [17]): 100%
EC50 (Trypanosoma cruzi [4]): 2.36 µM

Structure (SMILES): Nc1ccnc2c1c(Br)cn2[C@@H]1O[C@H](CO)[C@@H](O)[C@H]1O
selectivity ratio [1]: > 320
EC50 [3]: > 64 µM
EC50 (Trypanosoma cruzi [4]): 0.2 µM

Structure (SMILES): Nc1ccnc2c1c(C(F)(F)F)cn2[C@@H]1O[C@H](CO)[C@@H](O)[C@H]1O
selectivity ratio [1]: 0.47
EC50 [3]: 0.73 µM
EC50 (Trypanosoma cruzi [4]): 1.56 µM

Structure (SMILES): Cc1ccnc2c1c(I)cn2[C@@H]1O[C@H](CO)[C@@H](O)[C@H]1O
selectivity ratio [1]: 0.29
EC50 [3]: 2.29 µM
EC50 (Trypanosoma cruzi [4]): 7.98 µM

Structure (SMILES): OC[C@H]1O[C@@H](n2cc(I)c3c(Cl)ccnc32)[C@H](O)[C@@H]1O
selectivity ratio [1]: 1
EC50 [3]: 2.18 µM
EC50 (Trypanosoma cruzi [4]): 2.14 µM

Structure (SMILES): Nc1ccnc2c1c(C1=CCCCC1)cn2[C@@H]1O[C@H](CO)[C@@H](O)[C@H]1O
EC50 [3]: > 64 µM
EC50 (Trypanosoma cruzi [4]): > 64 µM
